Test results as given in ChEMBL document CHEMBL4513216, “Probing the Open Global Health Chemical Diversity Library for Multistage-Active Starting Points for Next-Generation Antimalarials” (ACS Infect Dis, 2020).

Assay: Toxicity liver stage against HepG2, at 10uM
Format: cell-based
Design: test concentration 10 uM, cell line HepG2-A16-CD81EGFP
Conditions: human, HepG2-A16-CD81EGFP cells; read-out: INHIBITION
Method in brief: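 Uninfected HepG2-A16-CD81EGFP cells, 3 × 10^3 per well, 1536-well, plated on prespotted compound at 10 μM final, parasite-free screening media added to match infected plates; puromycin 10 μM positive, DMSO 0.5% negative; run in parallel with 48 h PbLuc assay at 37 °C, 5% CO2; viability by CellTiter-Glo luminescence, normalized to controls.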

SMILES | cytotoxicity at 10 µM
Cc1nn(CCC#N)c(C)c1CCC(=O)N(C)C | -7.33%
CC(C)N1CCC(CNCc2c[nH]nc2C(C)(C)C)C1 (stereo not given) | -2.16%
CN1C(Cn2cccn2)C[C@@H]2CN(Cc3nccs3)CC[C@@H]21 (stereo not given in full) | 3.8%
CC(Cn1cccn1)NCc1csc(Cc2ccccc2)n1 (stereo not given) | -8.15%
CCC(C(=O)N(C)C)n1ccc2ncccc2c1=O (stereo not given) | 3.63%
CCCN1CCC(N(C)C(=O)c2cc(C)nc3cc(F)ccc23)CC1 | 0.906%
Cc1nnc2n1CCN(CC(O)CN1CCC(C)CC1)C2 (stereo not given) | 2.78%
CCCSCC(=O)NCc1cccc(CN(C)CC)c1 | -0.823%
Cc1cc(C)nc(NCCC(=O)NCCn2ccnc2C)n1 | 2.77%
Fc1ccc(CNCc2cc(Br)c3c(c2)OCO3)cc1 | 0.658%
CC1CN(S(=O)(=O)c2ccc(C(=O)NCC(F)F)cc2)CCCO1 (stereo not given) | 4.05%
Cc1cnc(C(=O)N2CCC3(CC2)C(=O)NCCN3CC(C)C)cn1 | 8.52%
CCc1cnc(CN(C)C(=O)NC2CCN(C)C2=O)s1 (stereo not given) | -0.786%
Cc1ncncc1C(=O)N1CCC(O)(CN(C)Cc2ccc(F)cc2)C1 (stereo not given) | -7.16%
CCNC(=O)C1CCN(c2nccc(C3CCCC3)n2)C1 (stereo not given) | -5.6%
CCN1CCC(Cn2ccc3c(OC)c(OC)ccc3c2=O)C1 (stereo not given) | -4.7%
COc1cccc(C)c1C(=O)N1C[C@@H](CN(C)C)[C@@H](CO)C1 | -10.4%
COc1cccc(CCC2CCCN(C(=O)C3=NN(C)C(=O)CC3)C2)c1 (stereo not given) | -2.06%
O=C(CCc1c[nH]cn1)N1CC[C@@H](c2ccc3ccccc3c2)[C@H](O)C1 | -4.04%
Cc1nn(C)c(C)c1-c1cc(-c2cnn(C)c2C2CC2)c(C#N)c(N)n1 | 18%
Cc1ccc(N2CCO[C@H]3[C@H](OCC(=O)N4CCCC4)CC[C@@H]32)cc1 | -1.03%
CCN1CCN(c2ccc(F)cc2C(C)NCc2ccncc2)CC1 (stereo not given) | -1.4%

SMILES | cytotoxicity at 10 µM
CCNc1ncc(C(=O)NCCc2csc(CSC)n2)cn1 | -5.63%
COc1cccc(-c2ccc3nc(C4CCN(C(C)=O)CC4)nn3c2)c1 | 9.84%
CCCOc1ccc(C(=O)N2CCN3CCNC(=O)C3C2)cc1Cl (stereo not given) | -1.65%
Cc1noc([C@@]23CCO[C@@H]2CCN(C(=O)c2sccc2C)C3)n1 | -8.23%
Cc1cc(=O)c(C(=O)N2CCN(C)c3ccccc3C2)c[nH]1 | 3.53%
CSCCC(NC(N)=O)C(=O)NCc1cnn(-c2ccccc2)c1 (stereo not given) | 5.79%
O=C1CCC2(CCCN(c3ncc(F)cn3)CC2)N1Cc1ccccc1 (stereo not given) | 2.87%
Cc1cccc(CO[C@@H]2CC[C@H]3[C@H]2OCCN3Cc2cc(C)on2)n1 | -3.59%
CCn1cnnc1C1CCN(C(=O)c2cccc(OC)c2OC)CC1 | -7.96%
CC(CNC(=O)NCc1ccsc1)CC1(C)OCCO1 (stereo not given) | 1.24%
NC1(c2nc(-c3ccccc3)cc(=O)[nH]2)CCCCC1 | 7.25%
Cc1oc(-c2cccs2)nc1C(=O)N1CCCC1Cn1cccn1 (stereo not given) | -7.22%
CN(CC1CCOCC1)C(C(=O)O)c1cccc(F)c1F (stereo not given) | 6.89%
CC(C)c1nc2n(n1)CC(NCC(=O)N(C)Cc1cccs1)CC2 (stereo not given) | -10.2%
CS(=O)(=O)N[C@@H]1CCN(Cc2nccs2)[C@H]1Cc1ccncc1 | -2.48%
COCC(=O)N1CCc2[nH]c(=O)ccc2C1 | 4.11%
O=C(Nc1cncc(Br)c1O)c1ccon1 | 15.4%
CNC(=O)CN1CCO[C@H]2CN(CC3CCOC3)C[C@H]21 (stereo not given in full) | 7.64%
CCn1c(C)nnc1SCCNC(=O)c1cnc(N(C)C)nc1C | 6.9%
CCN1CCN(S(=O)(=O)N2CCCC2)[C@H]2CS(=O)(=O)C[C@H]21 | -4.14%
CC(C)OCCN1CCC(Nc2ccc(C#N)cc2F)CC1 | -4.94%
COc1c(CNCc2ccc(Cn3ccnc3)cc2)c(C)nn1C | -25.1%

SMILES | cytotoxicity at 10 µM
Cc1ccc(Cl)cc1NC(=O)Cn1cc(C(=O)O)ccc1=O | -1.45%
Cc1ccccc1CC(C)NCc1c(C)nn(C)c1N1CCOCC1 (stereo not given) | -13.1%
COc1ccc(OCCc2cc(C3CCN(CC(C)C)C3)n[nH]2)cc1 (stereo not given) | 1.97%
CC(C)C[C@H](N)COc1cccc(F)c1Oc1ccc(Cl)cc1 | 84.7%
Cc1nc(NC(=O)C(C)S(C)(=O)=O)sc1Cc1ccccc1F (stereo not given) | 9.8%
O=C(O)[C@@H]1CN(C2CCCCC2)C[C@H]1C1CC1 | -140%
CC(CN1CCOCC1)OC(=O)c1cccc2cn[nH]c12 (stereo not given) | -1.08%
COc1ccc(CN(C)C(=O)CCC(=O)c2cccs2)c(OC)c1OC | -10.7%
CC(C)OCCN1CCN(C(=O)c2cc(-n3cccn3)ccn2)CC1 | -0.158%
O=C1CN(c2ccc(CNC(=O)Nc3nnc(C4CC4)s3)cc2)CCN1 | -3.73%
COCCCNC(=O)N1CCN(C(=O)c2nsc3ccccc23)CC1 | 12%
CCC(CC)c1cc(CNC(=O)N2CCN(CC)CC2)on1 | -3.26%
Cc1nn(C)c(N(C)C)c1CNCCC(=O)NC1CCCCC1 | -13.4%
COc1cc(C(=O)NCCc2ccc(OC)c(OC)c2)on1 | 1.84%
CCC(CN1CCOCC1)n1cncc1-c1ccc2c(c1)CCN2CC (stereo not given) | 14.9%
Cc1cc(N2CCc3c(ncn3C3CC3)C2)nc(N)n1 | -5.44%
Cc1cc(C(=O)N2CCCC(n3cncn3)C2)nn1C (stereo not given) | -0.776%
O=C(NCc1ccccc1Cn1cncn1)C1CCC1 | -4.43%
COc1ccc(C[C@H]2CN(C(=O)CN(C)C)CC[C@H]2OC)cc1 | 3.96%
Cc1nc(CN2CCCC(Nc3ncnc4ccsc34)C2)no1 (stereo not given) | 42.2%
CCc1nc(CC(=O)N2CCn3c(C)nnc3C2)cs1 | -9.57%
COc1ccnc(N2CCCN(Cc3ncc(C(C)C)o3)CC2)n1 | 1.74%

SMILES | cytotoxicity at 10 µM
CCn1nc(C)c2ncnc(NCCN3CCOCC3)c21 | 8.93%
Cc1noc(C)c1NS(=O)(=O)c1cc(C(=O)O)cc(Cl)c1Cl | 6.14%
CN(C)c1nc(N)nc(CSCCC(=O)Nc2cccc(Cl)c2)n1 | 0.779%
O=C(Cc1ccc(-n2cnnn2)cc1)Nc1cnn(CC(F)F)c1 | 1.97%
O=C(Nc1ncn(Cc2cccc(Br)c2)n1)C1CCC1 | 11.4%
CC(C)Cc1ccc(S(=O)(=O)NCCCN2CCNC(=O)C2)cc1 | -4.36%
NC(=O)NCCC(=O)N1CCC(c2cc(-c3ccccc3Cl)n[nH]2)CC1 | -6.67%
COc1c(CNCc2ccc(CS(C)(=O)=O)cc2)c(C)nn1C | -4.47%
CC(C)N1CCC(CC(=O)NCc2cc(O)ncn2)CC1 | 7.81%
O=C(NCc1cc(=O)n2c(n1)CN(CC1CC1)CCC2)c1ccsc1 | -103%
Cc1ncc(CNCC2CCC(C(N)=O)CC2)n1-c1ccccc1 (stereo not given) | -12.9%
Cc1nc(CN(C)c2nccc(N(C)C)n2)cs1 | -9.86%
Cc1ccc(CNC(=O)C2CCN(C(=O)C(C)C)CC2)n1C | 5.71%
CN1CCOCC12CCN(c1nncs1)CC2 | 8.16%
NC(=O)CN1CCCC(c2ccnc(Nc3ncccn3)c2)C1 (stereo not given) | 10.1%
OC1(CNc2ccc(-c3nc(C4CC4)no3)cn2)CCCCC1 | 7.72%
CC(C)c1nc(/C=C/c2ccc(O)c(Cl)c2)ncc1C(=O)O | -1.7%
N#Cc1cn(C2CC2)c(=O)n(Cc2noc(-c3cccs3)n2)c1=O | 13%
Cc1noc(C)c1CN1C[C@H](C)[C@]2(CCN(Cc3cccnc3)C2=O)C1 | 4.59%
CCS(=O)(=O)c1ccc(N2CCC(NC(=O)CCC(C)C)CC2)cc1 | 15.7%
CCN(C)S(=O)(=O)N1CCCC(CO)(CC=C(C)C)C1 (stereo not given) | -3.41%
COc1cccc(S(=O)(=O)CCN2CCCN(C(C)=O)CC2)c1 | -10.4%

SMILES | cytotoxicity at 10 µM
CCCS(=O)(=O)N1CCC2(CCC(=O)N(CCc3ccncc3)C2)CC1 | -11.7%
O=C(Cn1nc(-c2ccc(F)cc2)oc1=O)NCc1ccccc1F | -9.04%
CCN1CCN(S(=O)(=O)N2CCC(OC)CC2)[C@H]2CS(=O)(=O)C[C@H]21 | -1.6%
O=C([C@@H]1C[C@@H]2CCN(Cc3ccoc3)C[C@H]2O1)N1CCCC1 | -101%
CCc1cnc(CN(C)C2CCN(CCCNS(C)(=O)=O)C2)o1 (stereo not given) | -3.4%
CCc1ccccc1N1CC(c2nnc(N)s2)CC1=O (stereo not given) | 0.502%
CCC1(O)CCCN(c2nc(-c3ccccn3)nc3c2c(C)nn3C)C1 (stereo not given) | 3.11%
CCN1CCNC(=O)C12CCN(C(=O)Cc1ccsc1)CC2 | -3.31%
COCc1cc(N(Cc2ccsc2)C2CC2)n2ncnc2n1 | -3.75%
COCCN(Cc1ccncc1)C(=O)C1COc2c(cccc2OC)C1 (stereo not given) | -14.6%
Cc1cc(C)n(CC2CN(CCOc3ccccc3F)CCO2)n1 (stereo not given) | -6.73%
O=C(Cn1cc(-c2ccccc2)cn1)N1CCNC1=O | 6.74%
CCCSCC(=O)N1C[C@@H]2CC[C@H]1CN(Cc1cccnc1)C2 | 1.64%
CCN(CCC(=O)OC)C(=O)c1cc(F)cc2[nH]cnc12 | -7.37%
Cc1nc(C(=O)NCc2ccccn2)cc(C2CCCN2)n1 (stereo not given) | 6.83%
Cn1cc(CNc2ncnc3c2CCN(Cc2ccsc2)CC3)cn1 | 15.5%
O=C(O)Cn1nc(C2CC2)c2c(-c3ccc(F)cc3)ccnc21 | -3.32%
O=C(CN1CCCC1)N1CCCC(CNS(=O)(=O)Cc2ccccc2)C1 (stereo not given) | -17.9%
CCN(CC)c1ccc(C(=O)N2CCC(c3nc(C)no3)CC2)cn1 | -7.42%
O=C(O)c1ccccc1-n1cc(CN2CCC(c3cc[nH]n3)C2)cn1 (stereo not given) | 1.1%
O=C(c1ccccn1)N1CCN(c2ccc(-c3cccnc3)nn2)CC1 | 2.84%
Cc1ccc(C)c(NC(=O)N2CCC3(CC2)NC(=O)CC3C(=O)O)c1 (stereo not given) | 4.9%
